MLL AF4-AF9 inh: inhibitors of human MLL-AF4/AF9 interaction; P42568; 350,000 tested, 0.47% active; inhibition, % at 10 µM; AlphaScreen, biotin-AF4 peptide binding to FLAG-AF9;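 active = every replicate reaching a set inhibition limit, whatever the replicate mean, cut at about 25% in these data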;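 also: 0% = plate neutral control median and 100% = total signal loss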
Target sequence (P42568 whole entry, looked up): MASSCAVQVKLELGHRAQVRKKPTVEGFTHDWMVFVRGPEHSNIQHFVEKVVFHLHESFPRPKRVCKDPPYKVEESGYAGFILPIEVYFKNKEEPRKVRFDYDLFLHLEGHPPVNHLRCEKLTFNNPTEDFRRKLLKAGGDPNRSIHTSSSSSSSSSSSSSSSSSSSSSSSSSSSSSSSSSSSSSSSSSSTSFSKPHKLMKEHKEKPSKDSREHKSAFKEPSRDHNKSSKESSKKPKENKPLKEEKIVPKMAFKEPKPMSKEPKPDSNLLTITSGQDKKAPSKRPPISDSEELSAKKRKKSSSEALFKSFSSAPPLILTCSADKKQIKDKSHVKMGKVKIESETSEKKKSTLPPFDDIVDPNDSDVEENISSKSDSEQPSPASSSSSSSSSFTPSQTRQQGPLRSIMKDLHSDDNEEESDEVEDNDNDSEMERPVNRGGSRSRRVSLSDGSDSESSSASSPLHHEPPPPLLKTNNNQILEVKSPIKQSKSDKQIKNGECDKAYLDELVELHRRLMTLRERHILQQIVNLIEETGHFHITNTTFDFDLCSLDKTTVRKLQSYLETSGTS
Cneo AK release: Cryptococcus neoformans lysis via adenylate kinase release | C. neoformans lysis, adenylate kinase release luminescence, 4 h; normalised: neutral wells 0, clomiphene wells 100 | lysis activity, % at 15 µM | 360,000 tested, 0.2% active;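 active = mean lysis activity across replicates of at least 80%, whatever share of replicates individually reach that level; inactive = mean lysis activity below 80%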
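read-out = cell lysis signal | test system = log-phase Cryptococcus neoformans yeast cells | input = cells at 5 × 10^6 per mL | medium = fresh YPD growth medium | signal = luminescent adenylate kinase detection reagent | timing = 4 h at 37 °C static, read 1 h later | dosing = single dose | controls = Clomiphene as positive lysis control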
PfHsp90 set2: inhibits growth of yeast expressing Plasmodium falciparum Hsp90 | S. cerevisiae expressing PfHsp90, BacTiter-Glo ATP, 48 h; yeast lacking PDR1 and PDR3 efflux regulators | inhibition, % at 9.4 µM | 310,000 tested, 0.32% active;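 active = every replicate shows inhibition above about 80%, whatever the replicate mean, limit read from the data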;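 also: 0% = DMSO neutral controls and 100% = 20 µM radicicol positive controls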
DENV2 CPE rescue: inhibitors of DENV2 cytopathic effect | DENV2-infected cells, cytopathic effect rescue, plate reader | CPE inhibition, % at 9.99 µM | 350,000 tested, 1.7% active; in the data active = CPE inhibition above about 20%, passing the limit was not always enough; tested in BHK-21 cells;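 also: 0% = median of neutral control wells and 100% = median of positive control wells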
S100A4 inh HTS: S100A4-myosin IIA interaction inhibition. S100A4/TAMRA-MyoIIA peptide fluorescence polarization. P26447. inhibition, % at 10.7 µM. AID 652163. 360,000 tested, 0.14% active;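 active = mean inhibition of at least 70% across replicates, with every replicate also reaching that level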
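Material: human S100A4 monomer with TAMRA-labelled myosin IIA peptide; buffer or medium: HEPES pH 7.2 with CaCl2, KCl, NaCl, DTT, Triton; compound dosing: one concentration per compound; schedule: 5 min incubation before reading; benchmarks: neutral control DMSO, positive control TFP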
Ecoli rRNA inh: selective bacterial rRNA inhibition in E. coli; E. coli WT GFP vs humanized-ribosome RFP mutants, fluorescence, 24 h; hits give low values; DMSO median 0, no signal -100; AID 720706; GFP signal change (wild-type ribosome), % (test concentration not listed); 350,000 tested, 1.6% active;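 active = significant combined selectivity score with lowered wild-type GFP, culture density cut under 30%, mutant RFP and density less affected; inactive = any of these conditions unmet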
Numbers without * were called inactive; ? = inconclusive; . = no result shown; ! = not active in a repeat. Compounds with a hit are over-represented: about 3.2% of the library has one in this group of screens.

SMILES	MLL AF4-AF9 inh	Cneo AK release	PfHsp90 set2	DENV2 CPE rescue	S100A4 inh HTS	Ecoli rRNA inh
N#Cc1ccccc1Sc1ccccc1C(=O)NCC(c1ccco1)N1CCCC1 (configuration not stated)	27.1*	.	30.9	5.4	-6.8	1.3
Cc1ccc(S(=O)(=O)N/N=C/c2cc(Br)ccc2O)cc1	30.3*	15.2	-3.6	-3.1	-6.2	-31.1
O=C(C[C@@H]1C[C@@H]2c3cc(NC(=O)Nc4ccccc4F)ccc3O[C@@H]2[C@@H](CO)O1)NC1CCCC1	-8.2	1.3	.	9.8	-41.6	-1.3
COc1ccc(C2/C=C\CN(C(=O)Nc3ccccc3)CC(=O)N2Cc2ccc(F)cc2)cc1 (configuration not stated)	4.6	-1.1	.	-2.7	-2.4	-27.1*
COc1ccc(OC)c(CCNC(=O)c2ccc(CS(=O)Cc3ccc(Cl)cc3)o2)c1 (configuration not stated)	3.3	0.7	-4.8	12.8	-1.4	-28.4*
C[C@@H]1CCCCO[C@H](CN(C)C(=O)Nc2ccc3c(c2)OCO3)[C@H](C)CN([C@@H](C)CO)C(=O)c2cc(NC(=O)Nc3ccccc3)ccc2O1	5.1	3.9	.	23.0*	-5.6	2.4
O=C(Nc1ccc(C(F)(F)F)cc1)N[C@@H]1C=C[C@@H](CC(=O)N2CCCCC2)O[C@H]1CO	0.5	1.2	.	-0.7	30.5	4.4
O=C(Nc1ccccc1)N1CCCCN2[C@H](C1)[C@H](c1ccc(-c3ccncc3)cc1)[C@@H]2CO	-2.8	-2.7	.	-8.5	0.2	-2.1
COc1ccc(CNc2nc(=S)[nH]c3cc(OC)c(OC)cc23)cc1	-4.4	0.4	-8.5	-2.0	-2.3	6.0
COc1ccc2c3c(n(C)c2c1)[C@@H](CO)N(C(=O)c1cccc(F)c1)CC31CN(CC2CC2)C1	5.7	.	.	6.9	3.4	0.8
C[C@@H]1CCCCO[C@H](CN(C)C(=O)c2ccccc2)[C@@H](C)CN([C@@H](C)CO)C(=O)c2cc(NC(=O)Nc3cccc4ccccc34)ccc2O1	2.4	-3.7	.	?	-16.5	-2.4
COCC(=O)N1[C@H](CO)[C@H](c2ccccc2-c2ccccc2)[C@@H]1C#N	-2.6	.	.	44.6*	1.6	4.7
COc1ccccc1-c1cnc2c(c1)C(=O)N([C@@H](C)CO)C[C@@H](C)[C@@H](CN(C)Cc1cccnc1)O2	-2.3	60.2	.	-9.9	1.8	-0.6
CN1CCN(C(=O)C[C@@H]2CC[C@@H]3[C@H](COC[C@H](O)CN3C(=O)c3ccc(F)cc3)O2)CC1	-1.1	-0.7	.	11.0	-5.8	-1.7
O=C(Nc1ccccc1)N1CCCCN2[C@H](CO)[C@H](c3ccc(-c4ccncc4)cc3)[C@H]2C1	2.7	-3.0	.	37.6*	0.4	-4.4
CO[C@H](C(=O)N(C)C[C@@H]1OCc2ccccc2-c2c(n(C)c3ccccc23)C(=O)N([C@@H](C)CO)C[C@@H]1C)c1ccccc1	-3.2	-3.5	.	-1.8	1.0	-5.9
CCOC(=O)[C@H]1[C@H]2COc3ccc(Cl)cc3[C@H]2N2C(=O)CNC(=O)[C@@]12C	-7.9	-0.8	.	2.3	-0.3	0.9
CCOC(=O)CC1(c2ccc(OC)c(OC)c2)C(=O)c2ccccc2C1=O	-3.0	.	0.9	2.7	-0.7	-26.9*
C[C@@H]1CN([C@@H](C)CO)C(=O)c2cc(-c3ccc(C#N)cc3)cnc2O[C@@H]1CN(C)Cc1ccccn1	-0.5	-1.5	.	.	.	3.9
CC[C@@H]1CC=CC[C@@H](C)Oc2ccccc2C(=O)N(C)[C@@H](C(C)C)C(=O)N1 (mixture of isomers)	.	.	.	.	.	1.4
Cc1cc(/C=C\c2ccc3cc(N(C)C)ccc3[n+]2C)c(C)n1-c1ccccc1	.	-6.5	108.1*	.	.	.
COC(=O)c1ccsc1NC(=O)C1COc2ccccc2O1 (configuration not stated)	-5.2	-2.8	20.9	9.6	6.7	-31.8*
CCC(C(=O)NCc1ccccc1)n1c(CSCCOc2ccccc2)nc2ccccc21 (configuration not stated)	.	.	.	5.0	0.9	-7.7
CO[C@@H]1CN(C)C(=O)c2cc(NS(=O)(=O)C3CCCCC3)ccc2OC[C@H](C)NC[C@@H]1C	-1.2	85.6*	.	-0.5	6.6	.
